According to article PMC9605878 (Cell Chemical Biology, 2022):
Converted amounts (≈) assume the structure as drawn. Read-outs that look alike come from different tables or passages of the source.

Key:
S. aureus strain RN6390B = experiment: S. aureus MIC, broth microdilution; format: cell-based, Staphylococcus aureus
Procedure, shortened: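 Broth microdilution MIC in Müller–Hinton broth at 37°C; S. aureus also tested in MHB containing 10% FBS.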

S. aureus membranes [1] = experiment: Membrane dipole potential; format: binding, Staphylococcus aureus; conditions: for change in membrane dipole potential: fixed concentration 40 μM, fluorescence ratio R(460/520)
Procedure, shortened: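 Isolated S. aureus membranes labelled with the dipole-potential probe di-8-ANEPPS. Dipole potential change followed as fluorescence ratio R(460/520), at a fixed 40 μM per compound. Kd obtained from binding curves versus compound concentration by the dual-wavelength ratiometric method, with methanol included. Mean of three independent experiments ±SD.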

[2] = test system: defibrinated rabbit red blood cells; experiment: Haemolytic activity; format: cell-based
Procedure, shortened: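 Defibrinated rabbit blood incubated in PBS for 60 min with test compound or Triton X-100 (positive control). Samples pelleted and supernatant A543 measured. Percent haemolysis calculated relative to the Triton X-100 control.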

Staphylococcal cells = experiment: Dissipation of transmembrane potential; format: cell-based, Staphylococcus aureus; conditions: 10 μM test compound
Procedure, shortened: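 Staphylococcal cells suspended in 50 mM potassium phosphate buffer, pH 7, with 5 μM DiSC3(5). Fluorescence (ex 650, em 680 nm) monitored over 200 s. Test compound (10 μM) added once signal stabilised. Valinomycin (5 μM) then added for complete depolarisation. Novobiocin and chloramphenicol (10 μg/ml) served as negative controls. Three independent repeats, representative traces.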

PqsR = conditions: read-out: PqsR IC50; ref Ilangovan et al., 2013; cited from earlier work
[3] = test system: S. aureus strain USA300 JE2; experiment: Membrane permeabilization; format: cell-based, Staphylococcus aureus; conditions: 10 μM, relative to nisin 0.6 μM
Procedure, shortened: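 USA300 JE2 grown overnight in CYGP, washed in 100 mM phosphate buffer pH 7, resuspended to OD600 0.1 and exposed to test compound for 1 h at 37°C. Nisin (0.6 μM) used as positive control. Cell-free supernatant ATP measured by luminescence kit. For PI uptake, cells held in phosphate buffer pH 7 with PI (10 μg/ml), 10 min dark at RT, washed, then read (ex 575/em 630 nm). Mean of three experiments ±SD.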

S. aureus membranes [4] = conditions: read-out: Kd (membrane-active agent); ref Murray et al., 2014; cited from earlier work
Chrome azurol S = format: physicochemical; conditions: 50 μM, PBS pH 7.4
Procedure, shortened: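 PBS (pH 7.4) with test compound (50 μM), or without it as reference, mixed with an equal volume of CAS assay solution. A630 read after 15 min at room temperature. Siderophore units = […].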

[5] = test system: S. aureus SH1000 in mixed biofilm with P. aeruginosa PAO1; experiment: Mixed-species biofilm, S. aureus component; format: cell-based, Staphylococcus aureus; conditions: tobramycin alone (100 μg/mL, 4 h)
Procedure, shortened: (§1)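 GFP-tagged S. aureus SH1000 and mCherry-tagged P. aeruginosa PAO1 grown 16 h in RPMI-1640, diluted 1:100, regrown to OD600 ~0.5, then diluted to OD600 0.1 and 0.01 respectively. S. aureus seeded on glass coverslips for 1 h static, then P. aeruginosa added (10:1). Test compound (100 μM) or DMSO added; 48 h at 37°C. Where required, tobramycin (100 μg/mL) added for a further 4 h. Confocal imaging, biomass quantified per species; 3 experiments ±SD.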

[6] = test system: P. aeruginosa PAO1 in mixed biofilm with S. aureus SH1000; experiment: Mixed-species biofilm, P. aeruginosa component; format: cell-based, Pseudomonas aeruginosa; conditions: tobramycin alone (100 μg/mL, 4 h)
Procedure, shortened: as §1

[7] = S. aureus RN6390B, broth microdilution

`CCCCCCCc1nc2ccccc2c(=O)[nH]1` [Compound 1] showed an MIC (S. aureus strain RN6390B; [7]) greater than 100 µM.

With `CCCCCCCCCc1nc2ccccc2c(=O)[nH]1` [Compound 2] the MIC (S. aureus strain RN6390B; [7]) was greater than 100 µM and the “change in membrane dipole potential” value (S. aureus membranes [1]) was “little impact”.

With `CCCCCCCCCc1nc2cc(Cl)ccc2c(=O)[nH]1` [Compound 4, 7-Chloro-2-n-nonylquinazolin-4(3H)-one] the MIC (S. aureus strain RN6390B; Staphylococcus aureus, RN6390B) was greater than 100 µM.

In the case of `CCCCCCCC1Nc2ccccc2S(=O)(=O)N1` (stereo not shown) [Compound 5, 3-n-Heptyl-3,4-dihydro-2H-benzo[e][1,2,4]thiadiazine 1,1-dioxide], the “S. aureus growth-inhibitory activity” value (S. aureus strain RN6390B) is reported as “inactive” and the MIC (S. aureus strain RN6390B; Staphylococcus aureus, RN6390B) is reported as greater than 100 µM.

In the case of `CCCCCCCCCC1Nc2ccccc2S(=O)(=O)N1` (stereo not shown) [Compound 6, 3-n-Nonyl-3,4-dihydro-2H-benzo[e][1,2,4]thiadiazine 1,1-dioxide], the “S. aureus growth-inhibitory activity” value (S. aureus strain RN6390B) is reported as “inactive” and the MIC (S. aureus strain RN6390B; Staphylococcus aureus, RN6390B) is reported as greater than 100 µM.

In the case of `CCCCCc1nc2ccccc2c(=O)n1N` [Compound 7], the MIC (S. aureus strain RN6390B; [7]) is reported as greater than 100 µM.

With `CCCCCCCc1nc2ccccc2c(=O)n1N` [Compound 8] the MIC (S. aureus strain RN6390B; [7]) was greater than 100 µM.

For `Cc1nc2ccccc2c(=O)n1N` [Compound 17, 3-Amino-2-methylquinazolin-4(3H)-one], the MIC (S. aureus strain RN6390B; Staphylococcus aureus, RN6390B) was greater than 100 µM.

`CCCCCCCCCc1nc2cc(F)ccc2c(=O)n1N` [Compound 18] gave an MIC (S. aureus strain RN6390B; [7]) greater than 100 µM.

For `CCCCCCCCCc1nc2cc(Cl)ccc2c(=O)n1N` [Compound 19], the MIC (S. aureus strain RN6390B; [7]) was greater than 100 µM, the “hemolytic activity” value [2] was “not hemolytic” and the “change in membrane dipole potential” value (S. aureus membranes [1]) was “increased”. The “DiSC3(5) fluorescence / transmembrane potential” value (Staphylococcal cells) was “does not increase fluorescence” and the IC50 (PqsR) was 5 µM.

Work on `CCCCCCCCCc1nc2cc(F)c(F)cc2c(=O)n1N` [Compound 22] yielded an MIC (S. aureus strain RN6390B; [7]) greater than 100 µM.

With `CCCCCCCCCc1nc2cc(Cl)ccc2c(=O)n1CCCCN` [Compound 35, 3-(4-Aminobutyl)-7-chloro-2-n-nonylquinazolin-4(3H)-one] the MIC (S. aureus strain RN6390B; Staphylococcus aureus, RN6390B) was 12.5 µM (≈ 4.72 µg/mL), the “change in membrane dipole potential” value (S. aureus membranes [1]) was “greatest changes in dipole potential” and the Kd (S. aureus membranes [1]; read-out: Kd (membrane binding), binding curves, di-8-ANEPPS) was 5.2 ± 0.3 µM. For the same molecule, the “DiSC3(5) fluorescence / transmembrane potential” value (Staphylococcal cells) was “increase in fluorescence” and the “cellular ATP loss and PI uptake” value [3] was “significant cellular ATP loss alongside the reciprocal uptake of PI”.

`CCCCCCCCCc1nc2cc(F)ccc2c(=O)n1OC` [Compound 39] gave an MIC (S. aureus strain RN6390B; [7]) greater than 100 µM.

Work on `CCCCCCCCCc1nc2cc(Cl)ccc2c(=O)n1CCO` [Compound 45, 7-Chloro-3-(2-hydroxyethyl)-2-n-nonylquinazolin-4(3H)-one] yielded an MIC (S. aureus strain RN6390B; [7]) greater than 100 µM and an MIC (S. aureus strain RN6390B; Staphylococcus aureus, RN6390B) greater than 100 µM.

With `CCCCCCCCCc1[nH]c2ccccc2c(=O)c1O` [Compound C9-PQS, reference compound] the “change in membrane dipole potential” value (S. aureus membranes [1]) was “little impact”.

In the case of `CCCCCCCCCCCCCC(=O)C1=C(O)COC1=O` [Compound C14-TOA, 3-tetradecanoyltetronic acid], the Kd (S. aureus membranes [4]) is listed as 4 µM.

For `CCCCCCCc1[nH]c2ccccc2c(=O)c1O` [PQS, 2-Heptyl-3-hydroxy-4(1H)-quinolone], the iron-chelating properties (Chrome azurol S) was “sequestered iron”.

With `NC[C@H]1O[C@H](O[C@H]2[C@H](O)[C@@H](O[C@H]3O[C@H](CO)[C@@H](O)[C@H](N)[C@H]3O)[C@H](N)C[C@@H]2N)[C@H](N)C[C@@H]1O` [tobramycin] the S. aureus biomass [5] was “clearly protected” and the “reduction of P. aeruginosa biomass” value [6] was roughly 60%.
